# Assay results taken from ChEMBL document CHEMBL3632518, “Synthesis and anti-HCV determinant motif identification in pyranone carboxamide scaffold” (Bioorg Med Chem Lett, 2015).
# Columns and labels:
# Hepatitis C virus = test: Antiviral activity against HCV genotype 1b infected in human HuH7 cells after 3 days by luciferase reporter gene assay; format: functional, organism-based, Hepacivirus hominis; details: Huh-7, 72 h
# Outline: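 Huh-7 cells carrying self-replicating subgenomic genotype 1b HCV replicon with luciferase reporter (LucNeo#2), kept in DMEM high glucose plus 10% heat-inactivated FBS and 1 mg/ml G418. Seeded at 5×10^3 cells/well without G418 with various compound concentrations (DMSO stocks, 20 mM or higher); 37°C, 3 days. Cells PBS-washed, lysed, luciferase read by luminometer. EC50 from inhibition of luciferase activity.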
# [1] = Cytotoxicity against human HuH7 cells after 3 days by tetrazolium dye method; format: cell-based, Huh-7
# Outline: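 LucNeo#2 replicon-bearing Huh-7 cells, 5×10^3 cells/well, grown without G418 with various compound concentrations at 37°C for 3 days. Viable cell number measured by water-soluble tetrazolium dye (Tetracolor One) method. CC50 taken as concentration reducing viable cell number by 50%.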
Structure (SMILES),EC50 (Hepatitis C virus) [µM],CC50 at 72 h [1] [µM]
O=C(NCCO)c1c(N2CCCCC2)cc(-c2ccc(F)cc2)oc1=O,> 100,> 100
COc1ccccc1NC(=O)c1c(NO)cc(-c2ccccc2)oc1=O,0.35,> 20
COc1cccc(NC(=O)c2c(NO)cc(-c3ccccc3)oc2=O)c1,0.63,> 20
CCOc1ccccc1NC(=O)c1c(NO)cc(-c2ccccc2)oc1=O,1.1,> 20
O=C(Nc1cccc(C(F)(F)F)c1)c1c(NO)cc(-c2ccccc2)oc1=O,1.2,19
Nc1ccccc1NC(=O)c1c(NO)cc(-c2ccccc2)oc1=O,0.48,> 20
O=C(Nc1ccccc1O)c1c(NO)cc(-c2ccccc2)oc1=O,1.7,14
O=C(Nc1cc([N+](=O)[O-])ccc1O)c1c(NO)cc(-c2ccccc2)oc1=O,3.5,> 20
O=C(NC1CCCCC1)c1c(NO)cc(-c2ccccc2)oc1=O,2.3,10.5
O=C(NC1CC1)c1c(NO)cc(-c2ccc(F)cc2)oc1=O,3.3,> 20
O=C(NC1CCCCC1)c1c(NO)cc(-c2ccc(F)cc2)oc1=O,3.2,11.4
O=C(NC1CC1)c1c(NO)cc(-c2ccc(Cl)cc2)oc1=O,2.9,12.8
O=C(NC1CCCCC1)c1c(NO)cc(-c2ccc(Cl)cc2)oc1=O,2.2,8.8
Cc1ccc(-c2cc(NO)c(C(=O)NC3CCCCC3)c(=O)o2)cc1,5,10.1
COc1ccc(-c2cc(NO)c(C(=O)NC3CCCCC3)c(=O)o2)cc1,4.1,13.9
O=C(Nc1ccccc1)c1c(NO)cc(-c2cccs2)oc1=O,1.3,> 20
O=C(Nc1ccc(F)cc1)c1c(NO)cc(-c2cccs2)oc1=O,0.65,> 20
O=C(Nc1ccc(Cl)cc1)c1c(NO)cc(-c2cccs2)oc1=O,3.8,> 20
O=C(Nc1ccc(Br)cc1)c1c(NO)cc(-c2cccs2)oc1=O,6,> 20
Cc1ccccc1NC(=O)c1c(NO)cc(-c2cccs2)oc1=O,0.59,> 20
Cc1cccc(NC(=O)c2c(NO)cc(-c3cccs3)oc2=O)c1,0.47,> 20
Cc1ccc(NC(=O)c2c(NO)cc(-c3cccs3)oc2=O)cc1,0.39,> 20
COc1ccc(NC(=O)c2c(NO)cc(-c3cccs3)oc2=O)cc1,0.2,> 20

Structure (SMILES),EC50 (Hepatitis C virus) [µM],CC50 at 72 h [1] [µM]
O=C(Nc1cccc(C(F)(F)F)c1)c1c(NO)cc(-c2cccs2)oc1=O,1.8,11
Nc1ccccc1NC(=O)c1c(NO)cc(-c2cccs2)oc1=O,0.25,> 20
CCOc1ccccc1NC(=O)c1c(NCCO)cc(-c2ccccc2)oc1=O,> 20,> 20
O=C(Nc1ccccc1O)c1c(NCCO)cc(-c2ccccc2)oc1=O,> 20,> 20
O=C(Nc1ccccc1)c1c(NCCO)cc(-c2cccc(Br)c2)oc1=O,> 20,> 20
O=C(Nc1ccc(F)cc1)c1c(NCCO)cc(-c2cccc(Br)c2)oc1=O,5.5,> 20
O=C(Nc1ccc(Cl)cc1)c1c(NCCO)cc(-c2cccc(Br)c2)oc1=O,7.1,17
O=C(Nc1ccc(Br)cc1)c1c(NCCO)cc(-c2cccc(Br)c2)oc1=O,13,> 20
COc1ccccc1NC(=O)c1c(NCCO)cc(-c2cccc(Br)c2)oc1=O,6,> 20
CCOc1ccccc1NC(=O)c1c(NCCO)cc(-c2cccc(Br)c2)oc1=O,> 20,> 20
O=C(Nc1ccc(Cl)cc1)c1c(NCCO)cc(-c2ccc(Br)cc2)oc1=O,10,> 20
O=C(Nc1ccc(Br)cc1)c1c(NCCO)cc(-c2ccc(Br)cc2)oc1=O,14.4,> 20
COc1ccccc1NC(=O)c1c(NCCO)cc(-c2ccc(Br)cc2)oc1=O,> 20,> 20
COc1cccc(NC(=O)c2c(NCCO)cc(-c3ccc(Br)cc3)oc2=O)c1,> 20,> 20
COc1ccc(NC(=O)c2c(NCCO)cc(-c3ccc(Br)cc3)oc2=O)cc1,14,> 20
CCOc1ccccc1NC(=O)c1c(NCCO)cc(-c2ccc(Br)cc2)oc1=O,> 20,> 20
O=C(NCCBr)c1c(NCCO)cc(-c2cccs2)oc1=O,15,> 20
COc1ccccc1NC(=O)c1c(NCCO)cc(-c2cccs2)oc1=O,> 20,> 20
COc1cccc(NC(=O)c2c(NCCO)cc(-c3cccs3)oc2=O)c1,> 20,> 20
CCOc1ccccc1NC(=O)c1c(NCCO)cc(-c2cccs2)oc1=O,5.1,10
CONc1cc(-c2ccc(C)cc2)oc(=O)c1C(=O)NCCCO,> 100,> 100
CCC[C@H](NC(=O)[C@@H]1[C@H]2CCC[C@H]2CN1C(=O)[C@@H](NC(=O)[C@@H](NC(=O)c1cnccn1)C1CCCCC1)C(C)(C)C)C(=O)C(=O)NC1CC1 [TELAPREVIR],0.36,> 20
